Experimental data reported in ChEMBL document CHEMBL5316304, “Collaborative Virtual Screening Identifies a 2-Aryl-4-aminoquinazoline Series with Efficacy in an In Vivo Model of Trypanosoma cruzi Infection” (J Med Chem, 2023).
≈ marks a conversion by molar mass, not a printed value. Calls of active or inactive are those of the source. The calls are words filed in the database; no cut-off is given here.

Legend:
[1] = tested on: Trypanosoma cruzi; experiment: Antitrypanosomal activity against intracellular Trypanosoma cruzi infected in human U2OS cells assessed as parasite growth inhibition incubated for 72 hrs by confocal microscopy; type: functional, organism-based; details: Trypanosoma cruzi, U2OS, 72 h
[2] = Selectivity index, ratio of IC50 for human U2OS cells to IC50 for intracellular Trypanosoma cruzi infected in human U2OS cells; type: toxicity, cell-based; details: U2OS cells, read-out: Selectivity Index
How it was run: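 Host U2OS cell counts and intracellular parasite infection ratio were read from the same 72 h DRAQ5-stained confocal imaging assay. CC50 and EC50 came from 4-parameter logistic fits, and the selectivity index is their ratio.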

[3] = Intrinsic clearance in mouse liver microsomes at 1 uM incubated for 15 to 30 mins by LC/MS/MS analysis; type: ADME, Microsome; details: time 15-30 min
[4] = tested on: Trypanosoma cruzi; experiment: Inhibition of Trypanosoma cruzi CYP51 upto 100 uM by fluorescence based assay
[5] = Permeability of compound incubated for 3 hrs by PAMPA assay; type: ADME; details: read-out: permeability
[6] = Intrinsic clearance in human liver microsomes at 1 uM incubated for 15 to 30 mins by LC/MS/MS analysis; type: ADME, Microsome; details: time 15-30 min
[7] = Kinetic solubility of compound in aqueous buffer at pH 6.8 incubated for 16 to 24 hrs by HPLC analysis; type: physicochemical; details: time 16-24 hrs, read-out: Kinetic_solubility
[8] = tested on: Trypanosoma cruzi; experiment: Antitrypanosomal activity against acute-stage Trypanosoma cruzi CL Brener infected in BALB/c mouse assessed as reduction in parasite burden at 50 mg/kg, po bid administered for 5 days measured after 14 days by bioluminescence imaging based analysis; type: functional, organism-based; details: time 14.0 day
[9] = Selectivity index, ratio of IC50 for human THP-1 cells to IC50 for Leishmania donovani infected in human THP-1 cells; type: toxicity, cell-based; details: read-out: Selectivity Index

SMILES	IC50 [1] [µM]	selectivity ratio [2]	also measured
N#CC1CCCN(c2nc(-c3ccccn3)nc3ccccc23)C1 (configuration not stated)	18	2.7	
N#CC1CCN(c2nc(-c3ccccn3)nc3ccccc23)CC1	24	2.1	
Cc1cnc(C)c(Nc2nc(-c3ccccn3)nc3ccccc23)c1	14	3.6	Papp at 3 h [5]: 201 nm/s; intrinsic clearance (CLint) [3]: 154 µL/min/mg; CLint [6]: < 1 µL/min/mg; solubility kinetic [7]: 0.031 mg/mL (≈ 94.7 µM)
c1ccc(-c2nc(Nc3ccn4nccc4c3)c3ccccc3n2)nc1	11	2.9	
Cn1cc(CNc2nc(-c3ccccn3)nc3ccccc23)cn1	9.6	5.2	
Fc1ccc(Nc2nc(-c3ccccn3)nc3ccccc23)cc1	1.3		
CCC(C)Nc1nc(-c2ccccn2)nc2ccccc12 (configuration not stated)	2.1		
c1ccc(-c2nc(NCc3nccs3)c3ccccc3n2)nc1	2.7	19	
CC(Nc1nc(-c2ccccn2)nc2ccccc12)c1ccccn1 (configuration not stated)	2.7	18	
c1ccc(-c2nc(N3CCC(c4ccccn4)C3)c3ccccc3n2)nc1 (racemic)			Activity [8]: inactive
OC1(c2ccccc2)CCN(c2nc(-c3ccccn3)nc3ccccc23)C1 (configuration not stated)	35	2.8	
CCn1ncc2nc(-c3ccccn3)nc(N3CCC(c4ccccn4)C3)c21 (configuration not stated)	1.2	2.7	
OC1(c2ccccc2)CCN(c2nc(-c3ccccn3)nc3ccccc23)CC1	3.3	15	
c1ccc(CNc2nc(-c3ccccn3)nc3ccccc23)nc1	4.4	11	
c1ccc(-c2nc(NCc3cccnc3)c3ccccc3n2)nc1	6.3	8	
c1ccc(-c2nc(N3CCc4ncccc4C3)c3ccccc3n2)nc1	9.2	5.5	
COc1ccc(Nc2nc(-c3ccccn3)nc3ccccc23)cc1	1.2		
c1ccc(CCNc2nc(-c3ccccn3)nc3ccccc23)nc1	3.4	14	
Cc1nc(-c2ccccn2)nc(NCc2ccccc2)c1Cl	> 50		selectivity ratio [9]: > 2.5

Further lines, with some results ahead:

IC50 [1] [µM]	SMILES	selectivity ratio [2]	also measured
0.41	Fc1ccc(C2CCN(c3nc(-c4ccccn4)nc4ccccc34)C2)cc1 (configuration not stated)	9.2	intrinsic clearance (CLint) [3]: > 500 µL/min/mg; inhibition [4]: inactive
0.51	Fc1cccc(Nc2nc(-c3ccccn3)nc3ccccc23)c1	20	
0.13	c1ccc(CNc2nc(-c3ccccn3)nc3ccccc23)cc1	57	
0.72	c1ccc(-c2nc(N3CCc4ccccc4C3)c3ccccc3n2)nc1	6.6	Papp at 3 h [5]: 408 nm/s; intrinsic clearance (CLint) [3]: 464 µL/min/mg; CLint [6]: 150 µL/min/mg; solubility kinetic [7]: 0.01 mg/mL (≈ 29.5 µM)
0.41	CC1CCN(c2nc(-c3ccccn3)nc3ccccc23)CC1		Papp at 3 h [5]: 441 nm/s; intrinsic clearance (CLint) [3]: > 500 µL/min/mg; CLint [6]: 112 µL/min/mg; solubility kinetic [7]: 0.059 mg/mL (≈ 194 µM)
0.9	c1ccc(-c2nc(N3CCCCC3)c3ccccc3n2)nc1		
0.08	c1ccc(CCNc2nc(-c3ccccn3)nc3ccccc23)cc1		
0.45	c1ccc(CN2CCN(c3nc(-c4ccccn4)nc4ccccc34)CC2)cc1	27	
1.1	c1ccc(-c2nc(N3CCCC3)c3ccccc3n2)nc1	8.6	
0.56	Cn1ccc2nc(-c3ccccn3)nc(N3CCC(c4ccccn4)C3)c21 (configuration not stated)	16	Papp at 3 h [5]: 219 nm/s; solubility kinetic [7]: 0.09 mg/mL (≈ 253 µM)
0.1	Cc1ccc(Nc2nc(-c3ccccn3)nc3ccccc23)nc1	< 1	
0.12	Cc1ccc(Nc2nc(-c3ccccn3)nc3ccccc23)cc1		
0.43	CC1CCCN(c2nc(-c3ccccn3)nc3ccccc23)C1 (configuration not stated)	19	Papp at 3 h [5]: 364 nm/s; intrinsic clearance (CLint) [3]: 452 µL/min/mg; CLint [6]: 188 µL/min/mg; solubility kinetic [7]: 0.069 mg/mL (≈ 227 µM)
0.1	CCn1cc2nc(-c3ccccn3)nc(N3CCC(c4ccccn4)C3)c2n1 (configuration not stated)	2.8	Papp at 3 h [5]: 220 nm/s; intrinsic clearance (CLint) [3]: 70 µL/min/mg; CLint [6]: < 1 µL/min/mg; solubility kinetic [7]: 0.094 mg/mL (≈ 253 µM)
